# Experimental data as given in ChEMBL document CHEMBL1136715, “Modifications of the ethanolamine head in N-palmitoylethanolamine: synthesis and evaluation of new agents interfering with the metabolism of anandamide” (J Med Chem, 2003).
# Key:
# [1] = target: Cannabinoid receptor 2 (Homo sapiens) (UniProt P34972); assay: Percent inhibition of specific binding of [3H]WIN-55212-2 towards human cannabinoid receptor 2 from Chinese hamster ovary cell membranes at the concentration of 10 uM
# Procedure, shortened: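 Membranes (40 μg) from human CB2-transfected CHO cells (Ham's F12, 10% FBS, G418) were incubated with 1 nM [3H]-WIN 55,212-2 for 1 h at 30 °C in 50 mM Tris-HCl/MgCl2/EDTA, pH 7.4, with 50 μM PMSF. Bound radioligand was collected on 0.5% PEI-pretreated GF/B filters and counted by liquid scintillation.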
# [2] = target: Cannabinoid receptor 1 (Homo sapiens) (UniProt P21554); assay: Percent inhibition of specific binding of [3H]CP-55940 towards human cannabinoid receptor 1 from Chinese hamster ovary cell membranes at the concentration of 10 uM
# Procedure, shortened: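 Membranes (40 μg) from CHO cells stably expressing human CB1 (grown in Ham's F12, 10% FBS, G418) were incubated with 1 nM [3H]-CP55,940 for 1 h at 30 °C in 50 mM Tris-HCl with MgCl2 and EDTA, pH 7.4, plus 50 μM PMSF. Nonspecific binding was defined with 10 μM HU-210. Filtration was on PEI-treated GF/B filters, followed by scintillation counting.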
# Rattus norvegicus [3] = species: Rattus norvegicus; assay: Percent inhibition of AEA (N-arachidonoylethanolamine) metabolism in rat brain homogenates using [3H]anandamide as the labeled substrate.; assay type: functional; set-up: concentration or dose not given beside the values; conditions: dose or concentration not given here
# Procedure, shortened: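 Rat brain membranes with test compound or ethanol carrier and [3H]-AEA (2 μM final) in 10 mM Tris-HCl, 1 mM EDTA, 1% w/v fatty-acid-free BSA, pH 7.6, for 10 min at 37 °C. Ice plus chloroform/methanol (1:1) stopped the reaction, and the methanol/buffer phase was counted with quench correction. Blanks used water in place of homogenate. Values come from at least three experiments.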
# Rattus norvegicus [4] = species: Rattus norvegicus; assay: Tested for percent inhibition of AEA (N-arachidonoylethanolamine) metabolism in rat brain homogenates using [3H]anandamide as the labeled substrate at 100 uM; assay type: functional
# Rattus norvegicus [5] = species: Rattus norvegicus; assay: Inhibition of AEA (N-arachidonoylethanolamine) metabolism using rat brain homogenates at pH 6 using [3H]-anandamide as the labeled substrate; assay type: functional; conditions: dose or concentration not given here
# Procedure, shortened: (§1)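 Rat brain membranes (adult, minus cerebellum) were homogenized in 20 mM HEPES pH 7.0 with 1 mM MgCl2, washed, preincubated 15 min at 37 °C, and stored at -70 °C. Incubation was with [3H]-AEA (2 μM final) for 10 min at 37 °C at pH 6 or pH 9. Chloroform/methanol stopped the reaction, and [3H]-ethanolamine in the aqueous phase was counted. pI50 and maximal inhibition came from 3–5 experiments (three homogenate preparations) over 3–100 μM (seven concentrations).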
# Rattus norvegicus [6] = species: Rattus norvegicus; assay: Inhibition of AEA (N-arachidonoylethanolamine) metabolism using rat brain homogenates at pH 9 using [3H]anandamide as the labeled substrate; assay type: functional; conditions: dose or concentration not given here; procedure, shortened: as §1
# Rattus norvegicus [7] = species: Rattus norvegicus; assay: Inhibition of AEA (N-arachidonoylethanolamine) metabolism using rat brain homogenates at pH 6 and at the concentration of 50 uM using [3H]anandamide as the labeled substrate; assay type: functional
# Chain of Cannabinoid receptor 1 (Homo sapiens) (P21554 whole entry): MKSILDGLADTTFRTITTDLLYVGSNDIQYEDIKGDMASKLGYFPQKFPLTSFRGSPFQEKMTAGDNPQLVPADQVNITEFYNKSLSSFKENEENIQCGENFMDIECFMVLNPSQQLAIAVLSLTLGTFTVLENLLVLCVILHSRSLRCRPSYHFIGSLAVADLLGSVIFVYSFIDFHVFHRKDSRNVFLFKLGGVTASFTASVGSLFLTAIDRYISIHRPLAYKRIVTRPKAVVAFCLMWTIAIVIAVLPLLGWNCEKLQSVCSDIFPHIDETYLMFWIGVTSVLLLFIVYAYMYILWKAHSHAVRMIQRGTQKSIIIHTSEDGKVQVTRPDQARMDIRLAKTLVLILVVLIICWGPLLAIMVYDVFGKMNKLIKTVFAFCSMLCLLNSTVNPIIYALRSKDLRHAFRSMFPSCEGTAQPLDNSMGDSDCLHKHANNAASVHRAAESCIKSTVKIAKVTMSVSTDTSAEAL
# Chain of Cannabinoid receptor 2 (Homo sapiens) (P34972 whole entry): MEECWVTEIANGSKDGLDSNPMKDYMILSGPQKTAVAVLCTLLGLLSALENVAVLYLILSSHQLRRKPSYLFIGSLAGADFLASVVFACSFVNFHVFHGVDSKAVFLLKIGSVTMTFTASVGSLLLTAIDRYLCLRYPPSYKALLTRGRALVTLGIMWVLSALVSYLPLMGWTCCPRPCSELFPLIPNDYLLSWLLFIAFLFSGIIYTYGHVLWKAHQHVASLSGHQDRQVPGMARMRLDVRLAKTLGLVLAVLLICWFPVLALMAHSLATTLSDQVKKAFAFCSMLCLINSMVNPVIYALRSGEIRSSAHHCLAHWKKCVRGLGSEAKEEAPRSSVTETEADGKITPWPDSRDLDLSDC
inhibition [1] [%],inhibition [2] [%],SMILES,inhibition (Rattus norvegicus [3]) [%],inhibition (Rattus norvegicus [4]) [%],inhibition (Rattus norvegicus [5]) [%],inhibition (Rattus norvegicus [6]) [%],inhibition (Rattus norvegicus [7]) [%]
6.1,14.4,CCCCCCCCCCCCCCCC(=O)NCCC,49,–,–,–,–
6.5,4.9,CCCCCCCCCCCCCCCC(=O)Nc1ccccc1C,31,–,–,–,–
–,–,CCCCCCCCCCCCCCCC(=O)NC1CCCCC1,–,11,–,–,–
0.7,4.8,CCCCCCCCCCCCCCCC(=O)NCc1ccc(C)cc1,100,–,–,–,–
12.9,19.6,CCCCCCCCCCCCCCCC(=O)NCCCC,24,–,–,–,–
1.1,2.2,CCCCCCCCCCCCCCCC(=O)NC(c1ccccc1)c1ccccc1,–,0,–,–,–
2.7,3.3,CCCCCCCCCCCCCCCC(=O)N(CC)CC,–,2,–,–,–
5,44.8,CCCCCCCCCCCCCCCC(=O)Nc1ccc(O)cc1,–,55,–,–,–
7.4,11.1,CCCCCCCCCCCCCCCC(=O)Nc1ccc(Cl)cc1,11,–,–,–,–
6.7,15.7,CCCCCCCCCCCCCCCC(=O)NC(C)(C)CO,0,–,–,–,–
6.4,15,CCCCCCCCCCCCCCCC(=O)NCCCO,61,–,45,81,–
2.7,10.8,CCCCCCCCCCCCCCCC(=O)Nc1ccccc1O,–,53,–,–,–
4.1,7.3,CCCCCCCCCCCCCCCC(=O)NCC(=O)OC,100,–,75,100,–
0.1,0.7,CCCCCCCCCCCCCCCC(=O)Nc1ccc2ccccc2c1,28,–,–,–,–
4.2,15.5,CCCCCCCCCCCCCCCC(=O)N1CCOCC1,–,6,–,–,–
15.1,35.8,CCCCCCCCCCCCCCCC(=O)NCCBr,41,–,–,–,–
8.9,18.5,CCCCCCCCCCCCCCCC(=O)NCC(C)C,6,–,–,–,–
6.5,2.8,CCCCCCCCCCCCCCCC(=O)Nc1ccc(C)cc1,–,0,–,–,–

inhibition [1] [%],inhibition [2] [%],SMILES,inhibition (Rattus norvegicus [3]) [%],inhibition (Rattus norvegicus [4]) [%],inhibition (Rattus norvegicus [5]) [%],inhibition (Rattus norvegicus [6]) [%],inhibition (Rattus norvegicus [7]) [%]
12.9,11.7,CCCCCCCCCCCCCCCC(N)=O,51,–,–,–,–
13.5,25.2,CCCCCCCCCCCCCCCC(=O)NCCCl,48,–,–,–,–
0.5,2.8,CCCCCCCCCCCCCCCC(=O)Nc1ccccc1,18,–,–,–,–
–,–,CCCCCCCCCCCCCCCC(=O)NC(C)C,61,–,–,39,4
3.7,25.4,CCCCCCCCCCCCCCCC(=O)NCc1ccc(OC)cc1,–,29,–,–,–
6,16,CCCCCCCCCCCCCCCNC(=O)COC(C)=O,87,–,–,–,–
9.5,27.1,CCCCCCCCCCCCCCCC(=O)NC1CCCC1,–,43,–,–,–
–,–,CCCCCCCCCCCCCCCC(=O)NCCO,78,–,62,100,–
1.3,22.8,CCCCCCCCCCCCCCCC(=O)NCCc1ccccc1,–,19,–,–,–
–,2.5,CCCCCCCCCCCCCCCC(=O)NC,100,–,–,–,–
3.9,8.2,CCCCCCCCCCCCCCCC(=O)NCCF,–,6,–,–,–
6.4,0.3,CCCCCCCCCCCCCCCC(=O)N(C)C,–,30,–,–,–
7.8,13.3,C=CCNC(=O)CCCCCCCCCCCCCCC,67,–,–,–,–
3.9,40.9,CCCCCCCCCCCCCCCC(=O)Nc1cccc(O)c1,–,51,–,–,–
14.3,30.6,CCCCCCCCCCCCCCCC(=O)NCCCCl,27,–,–,–,–
5.2,18.1,CCCCCCCCCCCCCCCC(=O)NOC,46,–,–,–,–
2,24.6,CCCCCCCCCCCCCCCC(=O)NC(C)(C)C,0,–,–,–,–
10,2.8,CCCCCCCCCCCCCCCC(=O)NCC,72,–,–,–,–

SMILES,inhibition [1] [%],inhibition [2] [%],inhibition (Rattus norvegicus [3]) [%],inhibition (Rattus norvegicus [4]) [%],inhibition (Rattus norvegicus [5]) [%],inhibition (Rattus norvegicus [6]) [%],inhibition (Rattus norvegicus [7]) [%]
CCCCCCCCCCCCCCCC(=O)NC1CC1,16.3,12.8,57,–,–,–,–
